Measurements reported in ChEMBL document CHEMBL1152769, “Exploiting the pyrazolo[3,4-d]pyrimidin-4-one ring system as a useful template to obtain potent adenosine deaminase inhibitors” (J Med Chem, 2009).
Active and inactive are the calls of the source. The rule behind the calls is not given here.

Legend:
Bos taurus = species: Bos taurus; experiment: Inhibition of bovine spleen adenosine deaminase type 9 at <= 10 uM by spectrophotometry
How it was run: (§1)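 Bovine spleen ADA type IX (0.3 nM) with 50 µM adenosine in 50 mM potassium phosphate, pH 7.2, at 30 °C. Deamination read as the A262 change over 2 min, against a substrate-free blank. DMSO ≤4% final. Screened at 10^-5 M; actives retested at 10-5 to 10-11 M in triplicate. IC50 taken by linear regression of log concentration-response, then converted to Ki by Cheng-Prusoff.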

[1] = Inhibition of bovine spleen adenosine deaminase type 9 by spectrophotometry; design: species or system Bos taurus; how it was run: as §1
Rattus norvegicus [2] = experiment: Antiinflammatory activity in DNBS-induced Sprague-Dawley rat colitis model assessed as reduction in DNBS-induced increase in spleen weight at 0.25 umol/kg, ip for 7 days administered 1 day before colitis induction; assay type: functional, organism-based
How it was run: (§2)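 Colitis was induced in male Sprague-Dawley rats (250-300 g) by intrarectal DNBS, 15 mg in 0.25 mL 50% ethanol, under isoflurane. Drug was given ip daily for 7 days from 1 day before induction; six rats per group; vehicle controls. Spleen was weighed at assessment 6 days after DNBS and expressed as % increase, as an index of systemic inflammation.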

Rattus norvegicus [3] = experiment: Antiinflammatory activity in DNBS-induced Sprague-Dawley rat colitis model assessed as reduction in DNBS-induced macroscopic damage in colon at 0.25 umol/kg, ip for 7 days administered 1 day before colitis induction; assay type: functional, organism-based
How it was run: (§3)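 DNBS colitis was induced in male Sprague-Dawley rats (250-300 g): 15 mg in 0.25 mL 50% ethanol given intrarectally. Dosing was ip for 7 days, beginning 1 day before DNBS; n=6 per group; vehicle controls. Six days after DNBS, the whole colon was scored for macroscopic damage by two observers blinded to treatment.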

Rattus norvegicus [4] = experiment: Antiinflammatory activity in DNBS-induced Sprague-Dawley rat colitis model assessed as reduction in DNBS-induced increase in colonic tissue malondialdehyde level at 5 to 45 umol/kg, ip for 7 days administered 1 day before colitis induction; assay type: functional, organism-based
How it was run: (§4)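 Rats (male Sprague-Dawley) received intrarectal DNBS (15 mg in 50% ethanol), with ip dosing for 7 days from 1 day before; n=6 per group. Colon was taken at day 6, homogenized in cold 20 mmol/L Tris-HCl, pH 7.4, and spun 1500g for 10 min at 4 °C. MDA was measured by colorimetric kit and expressed as µmol per mg tissue.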

Rattus norvegicus [5] = experiment: Antiinflammatory activity in DNBS-induced Sprague-Dawley rat colitis model assessed as reduction in DNBS-induced increase in colonic tissue TNFalpha level at 0.25 umol/kg, ip for 7 days administered 1 day before colitis induction; assay type: functional, organism-based
How it was run: (§5)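 In male Sprague-Dawley rats with intrarectal DNBS colitis (15 mg in 50% ethanol), dosing was ip for 7 days from 1 day before induction; six per group. Colon samples from day 6 were stored at -80 °C, homogenized at 4 °C in PBS, pH 7.2 (0.3 mL/100 mg), and centrifuged at 13400g for 20 min. TNF-α was measured by ELISA and expressed as pg/mg tissue.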

Rattus norvegicus [6] = experiment: Antiinflammatory activity in DNBS-induced Sprague-Dawley rat colitis model assessed as reduction in DNBS-induced increase in colonic tissue malondialdehyde level at 0.25 umol/kg, ip for 7 days administered 1 day before colitis induction; assay type: functional, organism-based; how it was run: as §4
Rattus norvegicus [7] = experiment: Antiinflammatory activity in DNBS-induced Sprague-Dawley rat colitis model assessed as DNBS-induced increase in colonic tissue TNFalpha level at 45 umol/kg, ip for 7 days administered 1 day before colitis induction; assay type: functional; how it was run: as §5
Rattus norvegicus [8] = experiment: Antiinflammatory activity in ip dosed Sprague-Dawley rat colitis model assessed as reduction in DNBS-induced macroscopic damage in colon administered for 7 days 1 day before colitis induction; assay type: functional, organism-based; how it was run: as §3
Rattus norvegicus [9] = experiment: Antiinflammatory activity in DNBS-induced Sprague-Dawley rat colitis model assessed as DNBS-induced macroscopic damage in colon at 15 umol/kg, ip for 7 days administered 1 day before colitis induction; assay type: functional; how it was run: as §3
Rattus norvegicus [10] = experiment: Antiinflammatory activity in ip dosed Sprague-Dawley rat colitis model assessed as reduction in DNBS-induced increase in colonic tissue malondialdehyde level administered for 7 days 1 day before colitis induction; assay type: functional, organism-based; how it was run: as §4
Rattus norvegicus [11] = experiment: Antiinflammatory activity in DNBS-induced Sprague-Dawley rat colitis model assessed as DNBS-induced increase in spleen weight at 45 umol/kg, ip for 7 days administered 1 day before colitis induction; assay type: functional; how it was run: as §2
Rattus norvegicus [12] = experiment: Antiinflammatory activity in DNBS-induced Sprague-Dawley rat colitis model assessed as DNBS-induced increase in spleen weight at 15 umol/kg, ip for 7 days administered 1 day before colitis induction; assay type: functional; how it was run: as §2
Rattus norvegicus [13] = experiment: Antiinflammatory activity in ip dosed Sprague-Dawley rat colitis model assessed as reduction in DNBS-induced increase in colonic tissue TNFalpha level administered for 7 days 1 day before colitis induction; assay type: functional, organism-based; how it was run: as §5
Rattus norvegicus [14] = experiment: Antiinflammatory activity in ip dosed Sprague-Dawley rat colitis model assessed as reduction in DNBS-induced increase in spleen weight administered for 7 days 1 day before colitis induction; assay type: functional, organism-based; how it was run: as §2
Rattus norvegicus [15] = experiment: Antiinflammatory activity in DNBS-induced Sprague-Dawley rat colitis model assessed as DNBS-induced increase in spleen weight at 5 umol/kg, ip for 7 days administered 1 day before colitis induction; assay type: functional; how it was run: as §2
Rattus norvegicus [16] = experiment: Antiinflammatory activity in DNBS-induced Sprague-Dawley rat colitis model assessed as DNBS-induced macroscopic damage in colon at 45 umol/kg, ip for 7 days administered 1 day before colitis induction; assay type: functional; how it was run: as §3
Rattus norvegicus [17] = experiment: Toxicity in Sprague-Dawley rat assessed as mortality at 5 to 45 umol/kg, ip for 7days; assay type: organism-based; settings: in vivo, 168 h
Rattus norvegicus [18] = experiment: Antiinflammatory activity in DNBS-induced Sprague-Dawley rat colitis model assessed as body weight loss at 15 umol/kg, ip for 7 days administered 1 day before colitis induction; assay type: functional
How it was run: (§6)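 Male Sprague-Dawley rats (250-300 g) under brief isoflurane received 15 mg DNBS in 0.25 mL 50% ethanol intrarectally, 8 cm proximal to anus. Drug was given ip for 7 days starting 1 day before DNBS; controls received vehicle; n=6 per group. Body weight was recorded daily from the start of dosing, and the change was taken at day 6 after DNBS.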

Rattus norvegicus [19] = experiment: Toxicity in Sprague-Dawley rat assessed as behavioral changes at 5 to 45 umol/kg, ip for 7days; assay type: organism-based; settings: in vivo, 168 h
Rattus norvegicus [20] = experiment: Antiinflammatory activity in DNBS-induced Sprague-Dawley rat colitis model assessed as body weight loss at 5 umol/kg, ip for 7 days administered 1 day before colitis induction; assay type: functional; how it was run: as §6
Rattus norvegicus [21] = experiment: Antiinflammatory activity in DNBS-induced Sprague-Dawley rat colitis model assessed as body weight gain at 45 umol/kg, ip for 7 days administered 1 day before colitis induction; assay type: functional; how it was run: as §6
Rattus norvegicus [22] = experiment: Antiinflammatory activity in ip dosed Sprague-Dawley rat colitis model assessed as reduction in DNBS-induced decrease in body weight administered for 7 days 1 day before colitis induction; assay type: functional, organism-based; how it was run: as §6
Rattus norvegicus [23] = experiment: Toxicity in Sprague-Dawley rat assessed as variation in food intake at 5 to 45 umol/kg, ip for 7days; assay type: organism-based; settings: in vivo, 168 h
Rattus norvegicus [24] = experiment: Antiinflammatory activity in DNBS-induced Sprague-Dawley rat colitis model assessed as DNBS-induced macroscopic damage in colon at 5 umol/kg, ip for 7 days administered 1 day before colitis induction; assay type: functional; how it was run: as §3
Rattus norvegicus [25] = experiment: Toxicity in Sprague-Dawley rat assessed as variation in body weight at 5 to 45 umol/kg, ip for 7days; assay type: organism-based; settings: in vivo, 168 h

CCCCCCCCCCCn1cc2c(=O)[nH]cnc2n1
Activity (Bos taurus): inactive

CN(C)c1ccc(NC(=O)Nc2ccc(Cn3cc4c(=O)[nH]cnc4n3)cc2)cc1
Ki [1]: 2.01 nM

O=C(Nc1ccccc1)Nc1ccc(Cn2cc3c(=O)[nH]cnc3n2)cc1
Ki [1]: 2.42 nM

O=C(Nc1ccc(Cn2cc3c(=O)[nH]cnc3n2)cc1)c1ccc(F)cc1
Ki [1]: 0.96 nM

O=C(Nc1ccc(Cn2cc3c(=O)[nH]cnc3n2)cc1)Nc1ccc(OCc2ccccc2)cc1
Ki [1]: 108 nM

COc1ccc(C(=O)Nc2ccc(Cn3cc4c(=O)[nH]cnc4n3)cc2)cc1
Ki [1]: 15.6 nM

C[C@@H]1C[C@H]2[C@@H]3CCC4=CC(=O)C=C[C@]4(C)[C@@]3(F)[C@@H](O)C[C@]2(C)[C@@]1(O)C(=O)CO
Activity (Rattus norvegicus [2]): Active
Activity (Rattus norvegicus [3]): Active
Activity (Rattus norvegicus [4]): Active
Activity (Rattus norvegicus [5]): Active
Activity (Rattus norvegicus [6]): Active

CCCCCCCCCCn1cc2c(=O)[nH]cnc2n1
Activity (Bos taurus): inactive

O=C(Cc1ccccc1)Nc1ccc(Cn2cc3c(=O)[nH]cnc3n2)cc1
Ki [1]: 47.9 nM

COc1ccc(NC(=O)Nc2ccc(Cn3cc4c(=O)[nH]cnc4n3)cc2)cc1
Ki [1]: 28.3 nM

O=C(Nc1ccc(Cn2cc3c(=O)[nH]cnc3n2)cc1)Nc1ccc(C(F)(F)F)cc1
Activity (Rattus norvegicus [7]): 5.8 pg/mg
Activity (Rattus norvegicus [8]): Dose-dependent effect
Activity (Rattus norvegicus [9]): 5.6
Activity (Rattus norvegicus [10]): Dose-dependent effect
Activity (Rattus norvegicus [11]): 10.1%
Activity (Rattus norvegicus [12]): 18.9%
Activity (Rattus norvegicus [13]): Dose-dependent effect
Activity (Rattus norvegicus [14]): Dose-dependent effect
Activity (Rattus norvegicus [15]): 23.8%
Activity (Rattus norvegicus [16]): 4.3
Ki [1]: 0.16 nM
Activity (Rattus norvegicus [17]): Non-toxic
Activity (Rattus norvegicus [18]): 10.4 g
Activity (Rattus norvegicus [19]): Non-toxic
Activity (Rattus norvegicus [4]): Active
Activity (Rattus norvegicus [20]): 16.5 g
Activity (Rattus norvegicus [21]): 2.3 g
Activity (Rattus norvegicus [22]): Dose-dependent effect
Activity (Rattus norvegicus [23]): Non-toxic
Activity (Rattus norvegicus [6]): Active
Activity (Rattus norvegicus [24]): 6.9
Activity (Rattus norvegicus [25]): Non-toxic

O=C(Nc1ccc(F)cc1)Nc1ccc(Cn2cc3c(=O)[nH]cnc3n2)cc1
Ki [1]: 1.15 nM

O=C(NCc1ccccc1)Nc1ccc(Cn2cc3c(=O)[nH]cnc3n2)cc1
Ki [1]: 85.7 nM

O=C(Nc1ccc(Cc2ccccc2)cc1)Nc1ccc(Cn2cc3c(=O)[nH]cnc3n2)cc1
Ki [1]: 186 nM

O=C(Nc1ccc(Cn2cc3c(=O)[nH]cnc3n2)cc1)c1ccccc1
Ki [1]: 12.7 nM

CCCCCCCCCn1cc2c(=O)[nH]cnc2n1
Activity (Bos taurus): inactive

O=C(Nc1ccc(Cn2cc3c(=O)[nH]cnc3n2)cc1)c1ccc(C(F)(F)F)cc1
Ki [1]: 0.51 nM

CCCCCC[C@H]([C@H](C)O)n1cnc2c(N)ncnc21 [(+)-EHNA]
Ki [1]: 1.14 nM
